# Laboratory results as given in the RNAGym collection of RNA variant scans (doi:10.1126/science.aae0568).
# This sample holds only a part of the variants without activity.
# B1: tRNA (parent)
# chain: GUUCCGUUGGCGUAAUGGUAACGCGUCUCCCUCCUAAGGAGAAGACUGCGGGUUCGAGUCCCGUACGGAACG
# Variants of: B1
# Experiment: yeast fitness relative to wild type (ratio to wild type); higher = fitter; tRNA-Arg(CCU), competitive growth, 37 C, YPD
# Outline: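 Variants of the tRNA-Arg(CCU) gene were chemically synthesised with a 3% per-site mutation rate across 69 sites and placed at the native genomic locus in Saccharomyces cerevisiae. Six parallel replicates of the pooled strains were competed in YPD at 37°C for 24 hours, and gene amplicons from the start and end populations were read by 100-nucleotide paired-end sequencing. Darwinian fitness relative to wild type was derived from changes in genotype frequencies. Genotypes required ≥ 100 starting reads, and estimates < 0.5 were set to 0.5.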
row,Variant,yeast fitness
1,GUUCCGUGGGUGUAAUGGUAACGUGUCUCCCUCCUAUGGAGAAGACUGCGGGUUCGAGUCCCGUAAGGAACG,≤ 0.5
2,GUUCCGUUGGCGUAAUGGUAACGCGUCUCCCUCCUAAGGAGAAGAAUGCGGGUUCGAGUCCCGUACGCAACG,0.78
3,GUUCCGUUGGCAUAAUGGUAACGCGUCUCCCUCCUCAGGAAAAGACUGCGGGCUCGAGUCCCGUACGGAACG,≤ 0.5
4,GUUCCGUCGGCGUAAUGGUAACGCGUCUCGGUCCUAAGGAGAAGACUGCGGGUUCGAGUCCCGUCCGGAACG,0.527
5,GUUGCGUUACCGUAAUGGUAACGCGUCUACCUCCUAAGGAGAAGACUGCUGGUUCGAGGCCCGUACGGAACG,0.599
6,GUUCCGUAGACGUAAUGGUAACGCGUCUCCCUCCUAACGAGAAGACUGCGGGUUCGAGUCCCGUACGGAACG,≤ 0.5
7,GUUUCGUUGGCGUAAUGGUAACGCGUCUCCCUACUAAGGAGAAGACUGCGGGUUCGAGUCCCGUACGAAACG,≤ 0.5
8,GUUCCGUUGGCGUAAUGGUAACGCGUCUCCCUCCUAAGAAGAAGACUGCGGGUUCGUGUCCCGUACCGAACG,0.555
9,GUUCCGUUCGCGUAGUAGUAACGCGUAUCCGUCCUAAGGAGAAGACUGCAGGUUCGAGUCCCGUACGGAACG,≤ 0.5
10,GUCCCGUUGGCGUAAUGGUAACGCGUCUCCCUCCGAAGGAGAAGACUGCGGGUUCGCGUCCCGUACGGACCG,≤ 0.5
11,GUUCCGUUAGCGUAAUGGUAACGCGUCGCCCUCCUAAGGAGAAGCCUGCGGGUUCGAGUCCCGUACGGAACG,≤ 0.5
12,GCUCCGUUGGCGUAAUGGUAAUGCGUCUCCCUCCUAAGGAGAAGACUACGGGUUCGAGUCCCCUACGGAACG,0.701
13,GUUCCGUUGGCAUCAUGGUAACGCGUCUCCUUCCUAAGGAGAAGACUGGGGGUUCGAGUACCGUACGGAACG,≤ 0.5
14,GUUCCAUUGGCGUAAUGGUUACGCGUCUCCCUCCUAAGGAGGAGACUGCGGGUUCGAGUCCCGUACGGAACG,≤ 0.5
15,GUUUCGUUGGCCUAAUGGUAACGCGUCUCCCUCCUAAGGAGAAGACUGCGGGUUCGAGUCCCGCACGGAACG,0.696
16,GUUUCGUUGGCGUAAAGGUAACGCGUCUCCCUCCUACGGAGAAGACUGCGGGUUCGAGUCCCGUACGGAACG,≤ 0.5
17,GUUCCGUUGGCGUAAUGGUAACGCGUUUCCCUCGUAAGGGGAAGAGUGAGGGUUCGAGCCCCGUACGGAACG,≤ 0.5
18,GUUCCGGUGGCGUAAUGGUAACGCGUCUCCCUCCUCAGGAAAAGACUGCGGGCUCGAGUCCCGUACGGAACG,≤ 0.5
19,GUUCCGUUGGCGUAAUGGUAACGCGUUUCCCUCCUACGGUGAUGACUGCGGGUUCGAGUCCCGUUCGGAACG,≤ 0.5
20,GUUCCGUUGGCGCAAUGGUAACGCGUCUCCCCCCUAAGGAGAAGACUGCGGGUUCGAGUCCCGUACGGAACG,0.88
21,GUUUCGUUGGCGUAAUGGUAACGCGUCUCCCUCCUAAGGAGAAGCCUGCGGGUUCGAGUGCCGUACGGGACG,≤ 0.5
22,GUUCCAUUGGCGUAAUCGUAACGCGUCUCCGUCCUAAGGAGAAGACUGCUGGAUCGAGUCCCGUACGGAACG,0.559
23,GUUCCGUUGGCGUAAUGAUAACGCGUCUCCCUCCUAAGGAGAAGACUGCGGGUUCGAGUCCCGUAAGGAACG,0.516
24,GUUCCGUUGGCCUAAUGGUAACGCGUCUACCUCCUAAGGAGAAGUCUGCGGGUUCGAGUCCUGUACGGAACG,≤ 0.5
25,GUUCCGUCGGCGUAAUGGUAACGCGUCUCCCUCCUAAGGGGACGACUGCGGGUUCGAGUCCCGUACGGUACG,≤ 0.5

row,Variant,yeast fitness
1,GUUCCGUUGGCGUAAUGGUAACGCGUCUCCCACCUAACGAGAAGACUGCGGGUUCGAGUCCCGUACGGAACG,0.652
2,GUUCCGUUGGCGUAAUGGUAACGCGUCUCCCUCCUAAGGAGAAGAAUGCGGGUUCGAGUCCCGUACGGCACG,0.839
3,GUUCCGUUGGCGUAAUGGUAACGCGUCUCCCUCCUAAGGAGUAGUUUGCGGGUUCGAGUCCCGUAAGGAACG,≤ 0.5
4,GUUCCGUUGGCGUAAUGGUAACGCGUCUCUCUCCUAAGGAGAAGACUGCGGGUUCGAGUCCCGUACGACACG,0.544
5,GUCCCGUUGGCGUAAUGGUAACGCGCCUCCCUCCUAAGGAGUAGACUGCGGGUUCGAGUCCCGUACGGAACG,0.939
6,GUUCCGUUGGCGUAAUGGUAGCGCCUCUACCUCCUAAGGAGAAGACUGCGGGUUGGAGUCCCGUACGCAACG,≤ 0.5
7,GUUCCGUUGGCGUAAUGGUAACGCGUCUCCCUCCUAAGGAGAUGACUGCGGGUACGCGUCCCGUACGGAACG,0.533
8,GUUCCGUUGGCGUUAUGGUAACGGGUCUCCCUCCUAAGGAAAAAACUGCGGGAUCGAGUCCCGUAUGGAACG,0.533
9,GUUCCGUUGGCGUGAUGGUAACGCGUCUCCCUCCUAACGAGAAGACUGCGGGUUCGGGUCCCGUACGGAGCG,≤ 0.5
10,GUUAUGUUGGCGUAAUGGUAACGCGUCUCCCUCCUAAGGAGAAGACUCCGGGUUCGAGUCCCGUACGGAACG,≤ 0.5
11,GUUCCGUUGGCGUAAUGGUAACGCGUCUCCCUCCUAAGGAGAAGACUGGGGGUUCGAGUUCCGUCCGGAACG,≤ 0.5
12,GUUCCGUUGGGGGAAUGGUAACGCGUCUCCCUCCUAAGGAGAAGACUGCGGGUUCGAGUCCCAUACGGAACG,≤ 0.5
13,GUUCCGUUGGCGUAAUCGUAACGCGUCUCCCUCCUAAGGUGAAGACUGCGGGUUCGAGUCCCGUAGGGAACG,≤ 0.5
14,GUUCCGUUGGCGUAAUGGUAAUGAGUUUCCCUCCUAAGGAGACGACUGCGGGUUCGAGUCCCGUACGGAACG,≤ 0.5
15,GUUCCGUUGGCGUAAUGGUAACGCGUCUUCCUCCUAAGGAGUAGACUGCGGGUUCGAGUCCCGUAAGGAACG,0.567
16,GUUCCGUUGGCGUAAUGGUAACGCGUCUCCCUCCUAAGGAGAAGACUGCGGGUUCGCGUCCCGUACGCAACG,0.729
17,GUUCCGUUGGCGUAAUGGUAAGGCGUCUCCCUCUUAAGGAGAAGAAUGCGGGUUCGAGUCCCGUACGGAACG,≤ 0.5
18,GUUCCGUUGGCGUAACAGUAACGCGUCUCCCUCCUAAGGAGAAGACUGCGGGUUCGAGUCCCGUACGGAACG,0.797
19,GCUCCGUUGGCGUAAUGGUAACGCGUCUCCGUCCAAAGGAGAAGACUGCGGGUUCGAGUCCCAUACGGAACG,≤ 0.5
20,GUUCCGUUGGCGUAAUGGUAACACGUCUGCCUCCUAAGGAGAAGACUGCGGGUUCGAGUCCCGUACGCAACG,≤ 0.5
21,GUUCGGUUGGCGUAAUGGUAACGCGUCUCCCUCCUUAGGAGAAGACUGCGGGUUCGAGUCCCGUACAGAACG,0.571
22,GUUCCGUUGGCGUAACGGUAACGCGUCUCCCUCCUGAGGAGAAGACUGCGGGUUCGAGUCCCGUACGGAACG,1.03
23,GGUCCGUUCGCGUAUUGGCAACGCGUCUCCCUCCUAAGGAGAAGACUGCGGGUUCGAGUCCCGUACGGAACG,≤ 0.5
24,GUUCCGCUGGCGUCAUGGUAACGCGUCUCCCUCCUAAGGAGAAGACUGCGGGUUCGAGUCCCGUACGGAACG,0.679
25,GUUUCGUUGGCGUAAUGGUAACGCGUCUCCCUCCUAAGGAGAAGACUGCGGAUUCGAGUCCCGUACGGACCG,0.646

row,Variant,yeast fitness
1,GUUCCGUUGGCGUAAUGGUAACGCGUCUCCCUCCUAAGGAGUAGACUGCGGGUUCGAGUCCCGUACGGACCG,1.01
2,GUUCCGUUGGCGCAAUGGUAACGCGUCUCCCUCCUAGGGAGAAGACUGCGGGUUCGAAUCCCGUACGGAACG,0.647
3,GGUCCGUUGGCGUAUUGGUAACGCGUCUCCCUCCUAAGGAGAAGACUGCGGGUUCGAGUCCGGUACGGAACG,≤ 0.5
4,GUUCCGUUGGCGUAAUGGUAACGCGUCCCCCUCCUAAGGGGAAGACUGCGGGUUCGAGUCCCGUACGGAACG,0.807
5,GUUCGGUCGGCGUAAUGGUAACGCGUCUCCCUCCUAAGGAGAAGACUGCGGGUUCGAGUACCAUACGGAACG,≤ 0.5
6,GUUCCGUUGGCGAAAUGGUUACGUGUCUCCCUCCUAGGGAGAAGACUGCGGGUUCGAGGCCCGUACGGAACG,≤ 0.5
7,GUUCCGUUGGCGUAAUGGUAACGCGUCUCCCUCCUAUGGAGAAGACUGCGGGUUAGAGUCCCGUACGGAACG,≤ 0.5
8,GUUCCGUUGGCGUAAUGGUGACGUGUCUCCCUUCUAAGGAGACGACUGCGGGUUCGAGUCCCGUACGGAACG,≤ 0.5
9,GUUCCGUUGGUGUAAUGGUAACGUGUCUCUCUCCUAAGGAGAAGACUGCGGGUUCGCGUCCCCUACGGAACG,≤ 0.5
10,GUUCCGUUGGCGUAAUGGUGACGCGUCUCCCUCCUAAGGAGAAGACUGCAGGUUCGUGUCCCGUACGGAACG,0.542
11,GUUCCGUUGGCGUAAUGGUAACGCGUCUUCCUCCUAAGGAGAACACUGCGGGUUCGAGUCCCGUACGAAACG,0.57
12,GUUUCGUUGGCGUAAUGGUAACGCGUCUACCUCCUAAGGAAAAGACUGCGGGUUCGAGUCCCGUACGGAACG,≤ 0.5
13,GAUGCGUUGGCGUAAUGGUAACGCGUCUCCCUCCUAACGAGAAGUCUGCCGAUUCGAGUCCCGUACGGAACG,0.849
14,GUUCCGUUGGCGUAAUGGUAACGCGUCUCCCUCCUAAGGAGCAGACGGUGGGUUCGAGUCCCGUACGGAACG,≤ 0.5
15,GUUCCGUUGGCGUAAUGGGAACGCGUCUCCCUCCUAAGGGGAAGACUGAGGGUUCGAGUCCCGUACGGAACG,≤ 0.5
16,GUUCCGUUGGCGUAAUGGUAACGCGUGUCCCUCAUAAGGGGAAGACUGCGGGUUCGAGUCCCGUACGGAACG,0.644
17,GUUCCGUUGGCGUGAUGGCAACGCGUCUCCCUCCCAAGGGGAAGACUGCGGGUUCGAGUCCCGUACGGAACG,≤ 0.5
18,GUUCCGUUGGGGUAAUGGUAUCGCGUAUCCCUCCUAAGGAGAAGACUGCGGGUUCGAGUCGCGUACGGAACG,0.531
19,GUUCCGUUGGCGUAAUGGUAAAGCAUCUCCCUCCUAAGGAGAAGACUGCGGGUUCGAGUCCCGUACGGUACG,0.793
20,GUUCCGCCGGCGUAAUGGUAACGCGUCUCCCUCCUAAGGAGAAGACUGCGGGUUCGAGUCCCGUACGGAACG,0.976
21,GUUCCGUUGGCGUAAUGGUAACGCGUCUCCCUCCUAAGGAGAAGACUGCGGGUUCGUGUGCCGUACACAACG,≤ 0.5
22,GUUGCGUUGGCGUAAUGGUAACGCGUCACCCUCCUAAGGCGAAGACUGCAGGUUCGAGUCCCGUACGGAACG,≤ 0.5
23,GUUCCGUUGGCGUGAUGGUAACCCGUCUCCCUCCUAAGGAGAAGACUGCGGGUUCGAGUCCCGUACGGAACG,0.692
24,GUUCCGUUAGCGUAAUGGUAACGCGUCUCCCUCCUAAGGAGAAGACUACGGGUUCGAGUCCCGUACGGCACG,0.87
25,GUUCCGUUGGGGUAAUGGUAACGAGUCGCCCUCCUAAGGAGAAGACUGCGGGUUCGAGUCCCGUACGGAACG,≤ 0.5
